Reference: ChEMBL document CHEMBL4052824, “Interfering with HuR-RNA Interaction: Design, Synthesis and Biological Characterization of Tanshinone Mimics as Novel, Effective HuR Inhibitors” (J Med Chem, 2018)
pIC50, pKi: −log10 of the molar value. Calls of active or inactive are those of the source. The rule behind the calls is not given here.

Assays:
ELAV-like protein 1 [1] = target: T1, ELAV-like protein 1 (Homo sapiens, UniProt Q15717); assay: Binding affinity to human full length recombinant His-tagged HuR expressed in Escherichia coli […] assessed as inhibition of interaction with single-strand Bi-AU RNA probe by AlphaScreen assay
T1 sequence (Q15717 whole entry): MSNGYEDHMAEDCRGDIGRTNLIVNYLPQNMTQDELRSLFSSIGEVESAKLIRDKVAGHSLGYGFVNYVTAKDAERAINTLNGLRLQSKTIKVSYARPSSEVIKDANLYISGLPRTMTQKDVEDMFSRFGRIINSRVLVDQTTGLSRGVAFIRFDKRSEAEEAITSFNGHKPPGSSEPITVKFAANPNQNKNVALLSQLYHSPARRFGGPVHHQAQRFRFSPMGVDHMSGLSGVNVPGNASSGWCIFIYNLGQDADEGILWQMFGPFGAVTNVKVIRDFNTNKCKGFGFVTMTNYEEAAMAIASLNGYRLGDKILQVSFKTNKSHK

ELAV-like protein 1 [2] = target: T1, ELAV-like protein 1; assay: Binding affinity to human full length recombinant HuR expressed in Escherichia coli […] assessed as inhibition of interaction with 5'-DY681-labeled AU-rich RNA probe at 5 uM after 30 mins by REMSA
How it was run: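 Non-denaturing, non-cross-linked REMSA: full-length recombinant His-tagged HuR (E. coli-expressed) in at least 10-fold excess incubated 30 min with 75 fmol 5′-DY681-labeled AU-rich RNA probe plus DMSO or compound at 5 μM; reduction of shifted probe band scored qualitatively.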

ELAV-like protein 1 [3] = target: T1, ELAV-like protein 1; assay: Change in HuR localization from nucleus to cytoplasm in human MCF7 cells at 1 uM after 3 hrs by DAPI staining-based immunofluorescence method; assay type: cell-based
How it was run: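 MCF7 cells, 8.000/well, treated 3 h alongside DMSO control, then fixed in 3.7% PFA for 15 min at RT. Permeabilised 10 min (200 mM sucrose, 0.2% Triton X-100) and blocked 15 min in 2% BSA. Stained with anti-HuR (1:250), Alexa 594 secondary (1:500) and DAPI (1.5 μg/mL). Imaged at 40×, 13 fields/well. Read-out: nuclear/cytoplasmic HuR ratio, mean of single cells per well.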

MDA-MB-231 [4] = assay: Cytotoxicity against human MDA-MB-231 cells assessed as decrease in cell viability after 72 hrs by OZBlue assay; conditions: MDA-MB-231, 72 h
PANC-1 [5] = assay: Cytotoxicity against human PANC1 cells assessed as decrease in cell viability after 72 hrs by OZBlue assay; conditions: PANC-1, 72 h
MCF7 [6] = assay: Cytotoxicity against human MCF7 cells assessed as decrease in cell viability after 72 hrs by OZBlue assay; conditions: MCF7, 72 h
[7] = Binding affinity to 5'-DY681-labeled AU-rich RNA probe (unknown origin) at 5 uM after 30 mins by REMSA
How it was run: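 Non-denaturing, non-cross-linked gel-shift assay: 75 fmol of 5′-DY681-labeled AU-rich RNA probe incubated 30 min with compound at 5 μM, with DMSO as control. The probe was read by its fluorescent label to detect a shift or loss of the free RNA band.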

PANC-1 [8] = assay: Antimigratory activity in human PANC1 cells at 5 to 20 uM after 24 to 48 hrs by scratch assay; assay type: functional, cell-based
How it was run: (§1)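 Scratch assay: monolayers in DMEM with 10% FBS wounded with a pipette tip, then treated with DMSO or compound; the same field imaged at 0, 24 and 48 h at 5× magnification and residual open wound area measured. Student t test.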

MCF7 [9] = assay: Downregulation of RPLP0 mRNA expression in human MCF7 cells at 5 uM after 6 hrs by qRT-PCR method; assay type: functional, cell-based
How it was run: (§2)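 MCF7 cells treated with 5 μM compound or DMSO for 6 h. Total RNA extracted, transcript levels measured by qRT-PCR and normalized to RNA18s. Biological triplicate, mean ± SD, t test versus control.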

MCF7 [10] = assay: Downregulation of HPRT1 mRNA expression in human MCF7 cells at 5 uM after 6 hrs by qRT-PCR method; assay type: functional, cell-based; how it was run: as §2
[11] = Binding affinity to TNF AU-rich elements (unknown origin) at 10 uM by CD spectroscopic method
How it was run: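 Circular dichroism of TNF-ARE RNA (10 μM final) with compound (10 μM) in 10 mM sodium phosphate, pH 7.3. Spectra were recorded at 240–350 nm and 100 nm/min. The spectrum of compound alone (10 μM) in the same buffer was subtracted, and Δε was plotted to judge any change in RNA conformation.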

MDA-MB-231 [12] = assay: Antimigratory activity in human MDA-MB-231 cells at 5 to 20 uM after 24 to 48 hrs by scratch assay; assay type: functional, cell-based; how it was run: as §1

**Q.** With `O=C1C=C(c2ccccc2)c2c(c(-c3ccccc3)cn2S(=O)(=O)c2ccccc2)C1=O` as the compound, how does the pKi (ELAV-like protein 1 [1]) read?
**A.** < 7.00

**Q.** For `O=C(O)Cc1ccc(SC2=CC(=O)C(=O)c3c(-c4ccccc4)cn(S(=O)(=O)c4ccccc4)c32)cc1`, which inhibition (ELAV-like protein 1 [2]) is on record?
**A.** Active

**Q.** What does the source list for `Cc1cccc2c3c(ccc12)C1=C(C(=O)C3=O)[C@@H](C)CO1` [DIHYDROTANSHINONE I]?
**A.** Activity (ELAV-like protein 1 [3]): inactive; pIC50 (MDA-MB-231 [4]): 5.05; pIC50 (PANC-1 [5]): 5.54; pKi (ELAV-like protein 1 [1]): 7.30; pIC50 (MCF7 [6]): 5.43

**Q.** With `O=C1C=C(c2ccc([N+](=O)[O-])cc2)c2c(c(-c3ccccc3)cn2S(=O)(=O)c2ccccc2)C1=O` as the compound, how does the pKi (ELAV-like protein 1 [1]) read?
**A.** < 7.00

**Q.** With `CC1=CC(=O)C(=O)c2c(-c3ccccc3)cn(S(=O)(=O)c3ccccc3)c21` as the compound, how does the pKi (ELAV-like protein 1 [1]) read?
**A.** < 6.70

**Q.** With `O=C1C=Cc2c(c(-c3ccccc3)cn2S(=O)(=O)c2cccc([N+](=O)[O-])c2)C1=O` as the compound, how does the pKi (ELAV-like protein 1 [1]) read?
**A.** < 7.00

**Q.** Which results are given for `O=C1C=C(Sc2ccccc2)c2c(c(-c3ccccc3)cn2S(=O)(=O)c2ccccc2)C1=O`?
**A.** inhibition (ELAV-like protein 1 [2]): Active; pIC50 (MDA-MB-231 [4]): 4.62; pIC50 (PANC-1 [5]): 4.60; pIC50 (MCF7 [6]): 4.54

**Q.** What does the source list for `COc1ccc(SC2=CC(=O)C(=O)c3c(-c4ccccc4)cn(S(=O)(=O)c4ccccc4)c32)cc1`?
**A.** pIC50 (MDA-MB-231 [4]): 4.84; pIC50 (PANC-1 [5]): 4.87; pIC50 (MCF7 [6]): 4.63

**Q.** With `O=C1C(=O)c2c(-c3ccccc3)cn(S(=O)(=O)c3ccccc3)c2C2=C1C1C=CC2CC1` (stereo unspecified) as the compound, how does the pKi (ELAV-like protein 1 [1]) read?
**A.** < 6.52

**Q.** With `COc1cccc(-c2cn(S(=O)(=O)c3ccccc3)c3c2C(=O)C(=O)C=C3)c1` as the compound, how does the pKi (ELAV-like protein 1 [1]) read?
**A.** < 6.70

**Q.** With `O=C1C=Cc2c(c(-c3ccccc3)cn2S(=O)(=O)c2ccc([N+](=O)[O-])cc2)C1=O` as the compound, how does the inhibition (ELAV-like protein 1 [2]) read?
**A.** Active

**Q.** With `COc1ccc(-c2cn(S(=O)(=O)c3ccccc3)c3c2C(=O)C(=O)C=C3)cc1` as the compound, how does the pKi (ELAV-like protein 1 [1]) read?
**A.** < 6.70

**Q.** For `Cc1ccccc1-c1cn(S(=O)(=O)c2ccccc2)c2c1C(=O)C(=O)C=C2`, which inhibition (ELAV-like protein 1 [2]) is on record?
**A.** Active

**Q.** And the pIC50 (MDA-MB-231 [4])?
**A.** 4.33

**Q.** And the pIC50 (PANC-1 [5])?
**A.** 4.59

**Q.** What about the pIC50 (MCF7 [6]) of the same compound?
**A.** 4.23

**Q.** With `O=C1C=Cc2c(c(-c3ccccc3)cn2S(=O)(=O)c2cccc(F)c2)C1=O` as the compound, how does the pKi (ELAV-like protein 1 [1]) read?
**A.** < 7.00

**Q.** With `CN(C)c1ccc(-c2cn(S(=O)(=O)c3ccccc3)c3c2C(=O)C(=O)C=C3)cc1` as the compound, how does the pKi (ELAV-like protein 1 [1]) read?
**A.** < 7.00

**Q.** With `O=C1C=Cc2c(c(-c3ccccc3)cn2S(=O)(=O)c2ccccc2)C1=O` as the compound, how does the Activity [7] read?
**A.** inactive

**Q.** What about the pIC50 (MDA-MB-231 [4]) of the same compound?
**A.** 4.62

**Q.** And the pIC50 (PANC-1 [5])?
**A.** 4.58

**Q.** What about the Activity (PANC-1 [8]) of the same compound?
**A.** Active

**Q.** And the Activity (MCF7 [9])?
**A.** inactive

**Q.** What about the Activity (MCF7 [10]) of the same compound?
**A.** inactive

**Q.** What about the Activity [11] of the same compound?
**A.** inactive

**Q.** And the Activity (MDA-MB-231 [12])?
**A.** Active

**Q.** And the pIC50 (MCF7 [6])?
**A.** 4.49
